The results in this text go back to ChEMBL document CHEMBL2375304, “Synthesis and anticancer activity of novel 2-pyridyl hexahyrocyclooctathieno[2,3-d]pyrimidine derivatives” (2013).

Common to all, as to type: functional
Assay [1] deals with SF-295. Briefly: Growth inhibition of human SF295 cells at 10^-5 M after 48 hrs by Sulforhodamine B assay relative to control. The following applies: SF-295, 48 h, read-out: GI. The procedure, abridged: (§1)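 Single-dose primary screen at 10⁻⁵ M across 49 lines. Cells were plated 24 h beforehand, with a TCA-fixed time-zero plate, then exposed 48 h at 37 °C, 5% CO2. Cells were fixed with cold TCA, stained with SRB and read at 515 nm. Percent growth was calculated against time-zero and untreated-control absorbances.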
For orientation: The SRB assay estimates cell density from bound dye.

Assay [2] in a line: Growth inhibition of human HCC2998 cells at 10^-5 M after 48 hrs by Sulforhodamine B assay relative to control. Conditions: HCC 2998, 48 h, read-out: GI. The procedure, abridged: (§2)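 Single-dose screen at 10⁻⁵ M. Cells are preincubated 24 h at 37 °C in 5% CO2, then exposed to the compound, diluted from a DMSO stock into medium with gentamicin, for 48 h. Adherent cells are fixed with cold TCA (final 10%) and suspension cells with TCA (final 16%). Cells are stained with 0.4% SRB in 1% acetic acid and bound dye is read at 515 nm. Percent growth inhibition is taken against control wells and time-zero plates.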

In assay [3] the test system is SR. Briefly: Growth inhibition of human SR cells at 10^-5 M after 48 hrs by Sulforhodamine B assay relative to control. Conditions: read-out: GI. The procedure, abridged:
as §1

The subject of assay [4] is HL-60(TB). Briefly: Growth inhibition of human HL-60(TB) cells at 10^-5 M after 48 hrs by Sulforhodamine B assay relative to control. Conditions: HL-60, 48 h, read-out: GI. An outline of the steps:
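First-stage single-dose screen at 10⁻⁵ M. Cells pre-incubated 24 h at 37 °C, 5% CO2, then exposed to drug for 48 h. Settled cells fixed with TCA (final 16%), SRB-stained and read at 515 nm. Percentage growth inhibition is derived from treated, untreated control and time-zero absorbances.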

Assay [5] has as its system MDA-MB-231. Briefly: Growth inhibition of human MDA-MB-231 cells at 10^-5 M after 48 hrs by Sulforhodamine B assay relative to control. Conditions: MDA-MB-231, 48 h, read-out: GI. The procedure, abridged:
as §2

The subject of assay [6] is 786-0. Briefly: Growth inhibition of human 786-0 cells at 10^-5 M after 48 hrs by Sulforhodamine B assay relative to control. The following applies: 786-0, 48 h, read-out: GI. An outline of the steps: as §2
Assay [7] deals with OVCAR-5. Briefly: Growth inhibition of human OVCAR5 cells at 10^-5 M after 48 hrs by Sulforhodamine B assay relative to control. The following applies: OVCAR-5, 48 h, read-out: GI. An outline of the steps:
as §1

The test system of assay [8] is UACC-62. Briefly: Growth inhibition of human UACC62 cells at 10^-5 M after 48 hrs by Sulforhodamine B assay relative to control. The following applies: UACC-62, 48 h, read-out: GI. The procedure, abridged:
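Single-dose stage: compound tested at 10⁻⁵ M in the 49-cell-line panel. Cells grew 24 h at 37 °C, 5% CO₂ before drug addition. Drug stock was in DMSO at 400-fold, diluted in medium with gentamicin. After 48 h exposure, adherent cells were fixed with cold TCA (10% final) and stained with 0.4% SRB in 1% acetic acid. Dye was solubilized in 10 mM Tris, read at 515 nm. Growth percentage was taken relative to untreated control and time-zero plates.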

Assay [9] has as its system T47D. Briefly: Growth inhibition of human T47D cells after 48 hrs by Sulforhodamine B assay. The procedure, abridged: (§3)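 Cells were preincubated 24 h at 37 °C, 5% CO2, and a time-zero plate was TCA-fixed. Five concentrations were made by serial dilution from a DMSO stock (400-fold the top concentration) and incubated 48 h. Adherent cells were fixed with 10% final TCA and suspension cells with 16%. Plates were stained with 0.4% SRB and read at 515 nm. GI50 is the concentration giving 50% reduction in net protein increase versus control.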

The test system of assay [10] is 786-0. Briefly: Growth inhibition of human 786-0 cells after 48 hrs by Sulforhodamine B assay. Conditions: 786-0, 48 h. An outline of the steps: (§4)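 Five-concentration SRB assay using 10-fold or ½-log serial dilutions from a DMSO stock. Exposure is 48 h at 37 °C in 5% CO2 after 24 h preincubation. TCA fixation is followed by SRB staining and a reading at 515 nm. Percentage growth is computed from time-zero, control and treated absorbances. GI50 is the concentration where [(Ti−Tz)/(C−Tz)]×100 = 50, read from the plot against log concentration.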

Assay [11] deals with SK-OV-3. Briefly: Growth inhibition of human SKOV3 cells after 48 hrs by Sulforhodamine B assay. The following applies: SK-OV-3, 48 h. An outline of the steps: as §3
Assay [12] is described as follows: Growth inhibition of human NCI-ADR-RES cells after 48 hrs by Sulforhodamine B assay. An outline of the steps:
as §3

The test system of assay [13] is OVCAR-4. The assay is described as follows: Growth inhibition of human OVCAR4 cells after 48 hrs by Sulforhodamine B assay. The following applies: OVCAR-4, 48 h. An outline of the steps: as §3
Assay [14] has as its system UACC-62. Briefly: Growth inhibition of human UACC62 cells after 48 hrs by Sulforhodamine B assay. The following applies: UACC-62, 48 h. The procedure, abridged: (§5)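 Five-concentration stage in the […]-cell-line panel, using 10-fold or ½-log serial dilutions made from a DMSO stock (400-fold). Cells were preincubated 24 h at 37 °C, then drug-exposed 48 h. A time-zero plate was fixed with TCA at dosing, adherent cells were fixed with cold TCA (10% final), and protein was stained with SRB, absorbance 515 nm. GI50 was where [(Ti−Tz)/(C−Tz)]×100 = 50, from the percent growth vs log concentration plot, expressed as log10 GI50.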

Assay [15] relates to IGROV-1. Briefly: Growth inhibition of human IGROV1 cells after 48 hrs by Sulforhodamine B assay. The following applies: IGROV-1, 48 h. An outline of the steps:
as §4

The test system of assay [16] is M14. The assay is described as follows: Growth inhibition of human M14 cells after 48 hrs by Sulforhodamine B assay. The following applies: M14, 48 h. An outline of the steps: as §4
The test system of assay [17] is U-251. The assay is described as follows: Growth inhibition of human U251 cells after 48 hrs by Sulforhodamine B assay. Conditions: U-251, 48 h. The procedure, abridged:
as §5

For assay [18], the system named is HCT-116. The assay is described as follows: Growth inhibition of human HCT116 cells after 48 hrs by Sulforhodamine B assay. Conditions: HCT-116, 48 h. An outline of the steps:
as §4

Assay [19] relates to NCI-H322M. Briefly: Growth inhibition of human NCI-H322M cells after 48 hrs by Sulforhodamine B assay. An outline of the steps:
as §3

Assay [20] relates to SR. The assay is described as follows: Growth inhibition of human SR cells after 48 hrs by Sulforhodamine B assay. The procedure, abridged:
as §3

As for `c1cc(-c2nc(N3CCOCC3)c3c4c(sc3n2)CCCCCC4)ccn1`, the inhibition of growth at 10 µM is 19.5% in [1]; -8.59% in assay [2]; 24.1% in [3]; 24.6% in [4]; 28.1% in assay [5]; 32.9% in assay [6]. Besides, the values for the inhibition of growth at 10 µM in assay [7] and in assay [8] were -1.32% and 15.5%, respectively.

As for `CN1CCN(c2nc(-c3ccccn3)nc3sc4c(c23)CCCCCC4)CC1`, the inhibition of growth at 10 µM was 13.8% in assay [1]; 4.02% in assay [2]; 4.37% in assay [4]; 6.82% in assay [5]; 10% in assay [6]; 2.04% in [7]. Moreover, the inhibition of growth at 10 µM in [8] was 9.41%.

Take `Clc1nc(-c2ccccn2)nc2sc3c(c12)CCCCCC3`: the inhibition of growth at 10 µM in [2] is 36.6%; in assay [3], 33.7%; in [4], 3.98%; in assay [5] it was -16.9%; in [6], 1.61%; in [7], -7.94%. In addition, the inhibition of growth at 10 µM in [8] stood at 4.04%.

By GI50 is commonly meant the concentration giving 50% growth inhibition. On to `NNc1nc(-c2ccccn2)nc2sc3c(c12)CCCCCC3`, for which the GI50 in assay [9] is 5.01 µM; in [10], 5.62 µM; in assay [11], 30.9 µM; in assay [12] it was 0.457 µM; in assay [13] it was 10.5 µM; in assay [14], 5.89 µM. The GI50 is 4.17 µM in assay [15]; 5.5 µM in assay [16]; 4.47 µM in assay [17]; 3.55 µM in [18]; 5.37 µM in [19]; 3.98 µM in assay [20].

Consider `Clc1nc(-c2ccncc2)nc2sc3c(c12)CCCCCC3`, for which the inhibition of growth at 10 µM in assay [2] is -12.3%; in assay [3], 21.4%; in assay [4], 3.12%; in [5] it was -6.99%; in [6], 0.46%; in [7], -5.24%. Further, in assay [8], the inhibition of growth at 10 µM amounted to 6.14%.

Take `COc1ccc(N2CCN(c3nc(-c4ccccn4)nc4sc5c(c34)CCCCCC5)CC2)cc1`: the GI50 is 6.31 µM in assay [9]; 8.51 µM in assay [10]; greater than 100 µM in [11]; 4.79 µM in assay [12]; 8.51 µM in [13]; 6.92 µM in [14]. In addition, the GI50 was 5.37 µM in assay [15]; 5.37 µM in [16]; 4.27 µM in [17]; 3.24 µM in assay [18]; 5.5 µM in [19]; 3.16 µM in assay [20].

For `CN1CCN(c2nc(-c3ccncc3)nc3sc4c(c23)CCCCCC4)CC1`, the concentration for 50% growth inhibition (GI50) in assay [9] is 13.5 µM; in [10], 4.79 µM; in assay [11], 12 µM; in [12], 8.13 µM; in [13], 12.6 µM; in assay [14], 11 µM. For the same compound, the GI50 in assay [15] was 8.13 µM; in assay [16], 5.37 µM; in assay [17] it was 9.33 µM; in assay [18] it was 5.13 µM; in assay [19], 13.2 µM; in [20], 2.82 µM.

Turning to `O=c1[nH]c(-c2ccccn2)nc2sc3c(c12)CCCCCC3`, the GI50 was 5.5 µM in assay [9]; 5.62 µM in assay [10]; greater than 100 µM in assay [11]; 0.955 µM in assay [12]; 5.89 µM in assay [13]; 5.5 µM in assay [14]. In addition, the GI50 in assay [15] is 3.98 µM; in assay [16] it was 4.07 µM; in assay [17] it was 2.14 µM; in assay [18], 1.38 µM; in [19], 85.1 µM; in assay [20], 0.871 µM.
